In ChEMBL document CHEMBL4689842, “EUbOPEN Chemogenomics Library wave 1” (2021):

Legend:
Assay type in all cases: toxicity, cell-based
U2OS [1] = experiment: Incucyte cell viability with U2OS; settings: human, 10 µM, compound concentration 10 uM; further: filed as whole numbers so only -1 and 0 and 1 occur
HEK-293T = experiment: Incucyte cell viability with HEK293T; settings: human, 10 µM, compound concentration 10 uM; further: filed as whole numbers so only -1 and 0 and 1 occur
U2OS [2] = experiment: Multiplex assay against U2OS; settings: human
Procedure, shortened: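 On a CQ1 microscope at 37°C and 5% CO2, live cells were imaged after compound addition. They had been stained at seeding with Hoechst33342, BioTracker Green Microtubule Cytoskeleton Dye, MitoTracker Red and Annexin V Alexa Fluor 680. CellPathfinder machine-learning gating assigned cells to Hoechst high-intensity objects or normal cells, normal cells to healthy, pyknosed or fragmented nuclei, and pyknosed cells to mitotic or apoptotic. Tubulin, mitochondrial-mass and membrane-permeability phenotypes are per cents of healthy-nucleus cells.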

Fibroblast = experiment: Incucyte cell viability with human fibroblast; settings: 10 µM, compound concentration 10 uM; further: filed as whole numbers so only -1 and 0 and 1 occur
[3] = 12 h, replicate number 1, timepoint 12 hours
[4] = 18 h, replicate number 1, timepoint 18 hours
[5] = 24 h, replicate number 1, timepoint 24 hours
[6] = 0 h, replicate number 1, timepoint 0 hours
[7] = 12 h, 1 µM, compound concentration 1 uM, replicate 1
[8] = 12 h, 1 µM, compound concentration 1 uM, replicate 2
[9] = 12 h, 10 µM, compound concentration 10 uM, replicate 1
[10] = 12 h, 10 µM, compound concentration 10 uM, replicate 2
[11] = 24 h, 1 µM, compound concentration 1 uM, replicate 1
[12] = 24 h, 1 µM, compound concentration 1 uM, replicate 2
[13] = 24 h, 10 µM, compound concentration 10 uM, replicate 1
[14] = 24 h, 10 µM, compound concentration 10 uM, replicate 2
[15] = 48 h, 1 µM, compound concentration 1 uM, replicate 1
[16] = 48 h, 1 µM, compound concentration 1 uM, replicate 2
[17] = 48 h, 10 µM, compound concentration 10 uM, replicate 1
[18] = 48 h, 10 µM, compound concentration 10 uM, replicate 2

Compound: CCn1c(-c2nonc2N)nc2cnc(Oc3cccc(NC(=O)c4ccc(OCCN5CCOCC5)cc4)c3)cc21 [GSK-269962A]
- Growth Rate (U2OS [1]; [3]): 1
- Growth Rate (U2OS [1]; [4]): 1
- Growth Rate (U2OS [1]; [5]): 1
- Growth Rate (HEK-293T; [6]): 1
- Growth Rate (HEK-293T; 0 h, replicate number 2, timepoint 0 hours): 0
- Growth Rate (HEK-293T; 6 h, replicate number 1, timepoint 6 hours): 0
- Growth Rate (HEK-293T; [3]): 0
- Growth Rate (HEK-293T; [4]): 0
- Growth Rate (HEK-293T; [5]): 0
- Population Apoptotic (%) (U2OS [2]; [7]): 43%
- Population Fragmented Nuclei (%) (U2OS [2]; [7]): 14%
- Population Healthy Nuclei (%) (U2OS [2]; [7]): 64%
- Population Hoechst High Intensity Objects (%) (U2OS [2]; [7]): 12%
- Population Membrane Permeable-Phenotype (%) (U2OS [2]; [7]): 13%
- Population Mitochondria Different-Phenotype (%) (U2OS [2]; [7]): 17%
- Population Mitotic Cells (%) (U2OS [2]; [7]): 56%
- Population Normal (%) (U2OS [2]; [7]): 87%
- Population Pyknosed Nuclei (%) (U2OS [2]; [7]): 21%
- Population Tubulin-Different-Phenotype (%) (U2OS [2]; [7]): 13%
- Total Cell Count (U2OS [2]; [7]): 156
- Population Apoptotic (%) (U2OS [2]; [8]): 20%
- Population Fragmented Nuclei (%) (U2OS [2]; [8]): 20%
- Population Healthy Nuclei (%) (U2OS [2]; [8]): 72%
- Population Hoechst High Intensity Objects (%) (U2OS [2]; [8]): 2%
- Population Membrane Permeable-Phenotype (%) (U2OS [2]; [8]): 14%
- Population Mitochondria Different-Phenotype (%) (U2OS [2]; [8]): 16%
- Population Mitotic Cells (%) (U2OS [2]; [8]): 80%
- Population Normal (%) (U2OS [2]; [8]): 97%
- Population Pyknosed Nuclei (%) (U2OS [2]; [8]): 7%
- Population Tubulin-Different-Phenotype (%) (U2OS [2]; [8]): 14%
- Total Cell Count (U2OS [2]; [8]): 45
- Population Apoptotic (%) (U2OS [2]; [9]): 50%
- Population Fragmented Nuclei (%) (U2OS [2]; [9]): 15%
- Population Healthy Nuclei (%) (U2OS [2]; [9]): 53%
- Population Hoechst High Intensity Objects (%) (U2OS [2]; [9]): 10%
- Population Membrane Permeable-Phenotype (%) (U2OS [2]; [9]): 36%
- Population Mitochondria Different-Phenotype (%) (U2OS [2]; [9]): 94%
- Population Mitotic Cells (%) (U2OS [2]; [9]): 49%
- Population Normal (%) (U2OS [2]; [9]): 90%
- Population Pyknosed Nuclei (%) (U2OS [2]; [9]): 30%
- Total Cell Count (U2OS [2]; [9]): 121
- Population Apoptotic (%) (U2OS [2]; [10]): 31%
- Population Fragmented Nuclei (%) (U2OS [2]; [10]): 20%
- Population Healthy Nuclei (%) (U2OS [2]; [10]): 57%
- Population Hoechst High Intensity Objects (%) (U2OS [2]; [10]): 7%
- Population Membrane Permeable-Phenotype (%) (U2OS [2]; [10]): 45%
- Population Mitochondria Different-Phenotype (%) (U2OS [2]; [10]): 97%
- Population Mitotic Cells (%) (U2OS [2]; [10]): 68%
- Population Normal (%) (U2OS [2]; [10]): 92%
- Population Pyknosed Nuclei (%) (U2OS [2]; [10]): 22%
- Population Tubulin-Different-Phenotype (%) (U2OS [2]; [10]): 100%
- Total Cell Count (U2OS [2]; [10]): 71
- Population Apoptotic (%) (U2OS [2]; [11]): 43%
- Population Fragmented Nuclei (%) (U2OS [2]; [11]): 10%
- Population Healthy Nuclei (%) (U2OS [2]; [11]): 71%
- Population Hoechst High Intensity Objects (%) (U2OS [2]; [11]): 7%
- Population Membrane Permeable-Phenotype (%) (U2OS [2]; [11]): 6%
- Population Mitochondria Different-Phenotype (%) (U2OS [2]; [11]): 18%
- Population Mitotic Cells (%) (U2OS [2]; [11]): 56%
- Population Normal (%) (U2OS [2]; [11]): 92%
- Population Pyknosed Nuclei (%) (U2OS [2]; [11]): 17%
- Population Tubulin-Different-Phenotype (%) (U2OS [2]; [11]): 8%
- Total Cell Count (U2OS [2]; [11]): 174
- Population Apoptotic (%) (U2OS [2]; [12]): 75%
- Population Fragmented Nuclei (%) (U2OS [2]; [12]): 11%
- Population Healthy Nuclei (%) (U2OS [2]; [12]): 77%
- Population Hoechst High Intensity Objects (%) (U2OS [2]; [12]): 2%
- Population Membrane Permeable-Phenotype (%) (U2OS [2]; [12]): 1%
- Population Mitochondria Different-Phenotype (%) (U2OS [2]; [12]): 10%
- Population Mitotic Cells (%) (U2OS [2]; [12]): 25%
- Population Normal (%) (U2OS [2]; [12]): 97%
- Population Pyknosed Nuclei (%) (U2OS [2]; [12]): 11%
- Population Tubulin-Different-Phenotype (%) (U2OS [2]; [12]): 14%
- Total Cell Count (U2OS [2]; [12]): 59
- Population Apoptotic (%) (U2OS [2]; [13]): 70%
- Population Fragmented Nuclei (%) (U2OS [2]; [13]): 13%
- Population Healthy Nuclei (%) (U2OS [2]; [13]): 55%
- Population Hoechst High Intensity Objects (%) (U2OS [2]; [13]): 9%
- Population Membrane Permeable-Phenotype (%) (U2OS [2]; [13]): 52%
- Population Mitochondria Different-Phenotype (%) (U2OS [2]; [13]): 98%
- Population Mitotic Cells (%) (U2OS [2]; [13]): 29%
- Population Normal (%) (U2OS [2]; [13]): 90%
- Population Pyknosed Nuclei (%) (U2OS [2]; [13]): 30%
- Total Cell Count (U2OS [2]; [13]): 138
- Population Apoptotic (%) (U2OS [2]; [14]): 53%
- Population Fragmented Nuclei (%) (U2OS [2]; [14]): 30%
- Population Healthy Nuclei (%) (U2OS [2]; [14]): 52%
- Population Hoechst High Intensity Objects (%) (U2OS [2]; [14]): 5%
- Population Membrane Permeable-Phenotype (%) (U2OS [2]; [14]): 67%
- Population Mitochondria Different-Phenotype (%) (U2OS [2]; [14]): 97%
- Population Mitotic Cells (%) (U2OS [2]; [14]): 46%
- Population Normal (%) (U2OS [2]; [14]): 94%
- Population Pyknosed Nuclei (%) (U2OS [2]; [14]): 17%
- Population Tubulin-Different-Phenotype (%) (U2OS [2]; [14]): 100%
- Total Cell Count (U2OS [2]; [14]): 73
- Population Apoptotic (%) (U2OS [2]; [15]): 48%
- Population Fragmented Nuclei (%) (U2OS [2]; [15]): 14%
- Population Healthy Nuclei (%) (U2OS [2]; [15]): 70%
- Population Hoechst High Intensity Objects (%) (U2OS [2]; [15]): 4%
- Population Membrane Permeable-Phenotype (%) (U2OS [2]; [15]): 7%
- Population Mitochondria Different-Phenotype (%) (U2OS [2]; [15]): 22%
- Population Mitotic Cells (%) (U2OS [2]; [15]): 52%
- Population Normal (%) (U2OS [2]; [15]): 95%
- Population Pyknosed Nuclei (%) (U2OS [2]; [15]): 15%
- Population Tubulin-Different-Phenotype (%) (U2OS [2]; [15]): 7%
- Total Cell Count (U2OS [2]; [15]): 230
- Population Apoptotic (%) (U2OS [2]; [16]): 33%
- Population Fragmented Nuclei (%) (U2OS [2]; [16]): 10%
- Population Healthy Nuclei (%) (U2OS [2]; [16]): 81%
- Population Hoechst High Intensity Objects (%) (U2OS [2]; [16]): 7%
- Population Membrane Permeable-Phenotype (%) (U2OS [2]; [16]): 8%
- Population Mitochondria Different-Phenotype (%) (U2OS [2]; [16]): 11%
- Population Mitotic Cells (%) (U2OS [2]; [16]): 66%
- Population Normal (%) (U2OS [2]; [16]): 92%
- Population Pyknosed Nuclei (%) (U2OS [2]; [16]): 9%
- Population Tubulin-Different-Phenotype (%) (U2OS [2]; [16]): 17%
- Total Cell Count (U2OS [2]; [16]): 82
- Population Apoptotic (%) (U2OS [2]; [17]): 64%
- Population Fragmented Nuclei (%) (U2OS [2]; [17]): 21%
- Population Healthy Nuclei (%) (U2OS [2]; [17]): 43%
- Population Hoechst High Intensity Objects (%) (U2OS [2]; [17]): 6%
- Population Membrane Permeable-Phenotype (%) (U2OS [2]; [17]): 71%
- Population Mitochondria Different-Phenotype (%) (U2OS [2]; [17]): 100%
- Population Mitotic Cells (%) (U2OS [2]; [17]): 35%
- Population Normal (%) (U2OS [2]; [17]): 93%
- Population Pyknosed Nuclei (%) (U2OS [2]; [17]): 34%
- Population Tubulin-Different-Phenotype (%) (U2OS [2]; [17]): 100%
- Total Cell Count (U2OS [2]; [17]): 169
- Population Apoptotic (%) (U2OS [2]; [18]): 57%
- Population Fragmented Nuclei (%) (U2OS [2]; [18]): 13%
- Population Healthy Nuclei (%) (U2OS [2]; [18]): 59%
- Population Hoechst High Intensity Objects (%) (U2OS [2]; [18]): 10%
- Population Membrane Permeable-Phenotype (%) (U2OS [2]; [18]): 87%
- Population Mitochondria Different-Phenotype (%) (U2OS [2]; [18]): 97%
- Population Mitotic Cells (%) (U2OS [2]; [18]): 42%
- Population Normal (%) (U2OS [2]; [18]): 89%
- Population Pyknosed Nuclei (%) (U2OS [2]; [18]): 27%
- Total Cell Count (U2OS [2]; [18]): 108
- Growth Rate (Fibroblast; [6]): 0
- Growth Rate (Fibroblast; [5]): 1
